Test results from PMC5940653 (Leukemia, 2018).

System: STAT3/5 phosphorylation in NK-S1 cells
Experiment: Wash-out assay
Assay type: cell-based
Conditions: NK-S1, 1.0 μM pre-treatment for 2 h
In short: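 NK-S1 cells were grown in DMEM with 10% FBS and 10% equine serum, seeded at 2.5 × 10^6 per well, and exposed to 1.0 µM test compound or DMSO for 2 h. Cells were washed twice in PBS and resuspended in complete medium without inhibitor. They were harvested at washout and 0.5, 1, 2 and 4 h later. Phospho- and total STAT3/5 were immunoblotted, 15 μg protein per lane.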

C[C@@H]1CCN(C(=O)CC#N)C[C@@H]1N(C)c1ncnc2[nH]ccc12 [Tofacitinib]
recovery of phosphorylated STAT3/5 activity post inhibitor washout: within half an hour
